The values that follow come from ChEMBL document CHEMBL1155478, “Novel C-aryl glucoside SGLT2 inhibitors as potential antidiabetic agents: Pyridazinylmethylphenyl glucoside congeners” (Bioorg Med Chem Lett, 2010).

The target in data set [1] is T1, Sodium/glucose cotransporter 2 (Homo sapiens, UniProt P31639).
T1 sequence (P31639 whole entry): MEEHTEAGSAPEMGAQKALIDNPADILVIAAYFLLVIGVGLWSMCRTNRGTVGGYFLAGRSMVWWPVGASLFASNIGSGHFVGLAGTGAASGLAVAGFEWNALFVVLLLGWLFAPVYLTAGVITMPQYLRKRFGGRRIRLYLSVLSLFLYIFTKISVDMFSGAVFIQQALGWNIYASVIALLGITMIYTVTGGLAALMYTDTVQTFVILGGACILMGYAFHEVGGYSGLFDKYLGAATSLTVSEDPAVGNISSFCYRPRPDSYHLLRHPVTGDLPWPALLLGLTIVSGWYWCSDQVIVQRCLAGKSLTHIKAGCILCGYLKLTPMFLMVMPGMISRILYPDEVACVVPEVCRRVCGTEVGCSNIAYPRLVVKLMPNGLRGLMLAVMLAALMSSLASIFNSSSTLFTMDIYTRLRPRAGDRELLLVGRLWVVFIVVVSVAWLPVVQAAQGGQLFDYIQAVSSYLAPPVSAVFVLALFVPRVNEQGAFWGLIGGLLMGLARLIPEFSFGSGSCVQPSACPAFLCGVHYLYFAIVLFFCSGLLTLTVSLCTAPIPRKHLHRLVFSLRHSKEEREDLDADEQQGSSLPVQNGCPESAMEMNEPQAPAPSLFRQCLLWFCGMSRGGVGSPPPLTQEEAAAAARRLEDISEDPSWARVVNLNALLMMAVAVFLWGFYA
Nature of the data set: Inhibition of human SGLT2 expressed in CHO cells assessed as [14C]alpha-methyl-D-glucopyranoside uptake after 2 hrs by liquid scintillation counting. It counts as cell-based. A digest of the protocol:
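CHO cells stably transfected with hSGLT2 (pcDNA3.1(+), G418-selected), seeded at 5 × 10⁴ cells/well and used 1 day later. Cells pre-incubated 10 min at 37 °C in Na⁺-free choline chloride buffer pH 7.4. Then incubated 2 h at 37 °C in NaCl uptake buffer with 1 mM unlabeled AMG plus ¹⁴C-AMG, with inhibitor or DMSO. Washed with 10 mM AMG buffer; radioactivity counted by liquid scintillation.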

Data set [2] concerns Rattus norvegicus. Briefly: Increase of urinary glucose excretion in normal Sprague-Dawley rat assessed per 200 g of body weight at 10 mg/kg, po subsequently dosed orally with 50% aqueous glucose solution measured up to 24 hrs (RVB = […] mg/200 g of body weight). It counts as functional, Urine.
Data set [3] in a line: Cmax in Sprague-Dawley rat at 5 mg/kg, po after 0.33 hrs. It counts as ADME, organism-based. Further details: dose 5 mg/kg, route oral. As to conditions: in vivo. Put shortly:
(§1)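 Male SD rats given a single oral dose of 5 mg/kg. Plasma sampled to obtain Cmax, time to Cmax and elimination half-life after oral dosing. Oral bioavailability (F) determined.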

The subject of data set [4] is Rattus norvegicus. Briefly: Increase of urinary volume in normal Sprague-Dawley rat assessed […] at 10 mg/kg, po subsequently dosed orally with 50% aqueous glucose solution measured up to 24 hrs (RVB = 3.9 +/- 0.23 ml/200 mg body weight).
In data set [5] the test system is Rattus norvegicus. Briefly: Increase of urinary volume in normal Sprague-Dawley rat at 10 mg/kg, po subsequently dosed orally with 50% aqueous glucose solution measured up to 24 hrs relative to control. In kind it is functional, Urine.
For data set [6], the system named is Rattus norvegicus. Briefly: Increase of urinary glucose excretion in normal Sprague-Dawley rat at 10 mg/kg, po subsequently dosed orally with 50% aqueous glucose solution measured up to 24 hrs relative to control. In kind it is functional, Urine.
A short description of data set [7]: Elimination half life in Sprague-Dawley rat at 5 mg/kg, po. Further details: dose 5 mg/kg, route oral. In kind it is ADME, organism-based. As to conditions: in vivo, read-out: beta t1/2 (converted). Put shortly: as §1
Data set [8] is described as follows: Oral bioavailability in Sprague-Dawley rat at 5 mg/kg. In kind it is ADME, organism-based. To be noted: in vivo. A digest of the protocol: as §1
A short description of a further data set: in vivo. To be noted: Sprague-Dawley, rat, po, 5 mg/kg.

What is called IC50 is the concentration that gives 50% inhibition. Take `COc1cccc(-c2ccc(Cc3cc([C@@H]4O[C@H](CO)[C@@H](O)[C@H](O)[C@H]4O)ccc3Cl)nn2)c1`: the IC50 in data set [1] stood at 351 nM.

On to `CC(C)Oc1ccc(Cc2cc([C@@H]3O[C@H](CO)[C@@H](O)[C@H](O)[C@H]3O)ccc2Cl)nn1`, for which the IC50 in data set [1] is 110 nM.

The Cmax is the maximum level reached in the sampled fluid or tissue. One may read the bioavailability as dose-corrected exposure relative to a reference, in per cent. Lower therefore signals little systemic uptake. Take `CSc1ccc(Cc2cc([C@@H]3O[C@H](CO)[C@@H](O)[C@H](O)[C@H]3O)ccc2Cl)nn1`: the Activity in the data set on Rattus norvegicus [2] came to 344 mg; in the data set on Rattus norvegicus [4], 5.07 mL. The compound also yielded a Cmax in [3] of 310 ng/mL. The “fold change (FC)” value stood at 1.3 in the data set with Rattus norvegicus [5] and 180 with Rattus norvegicus [6]. For the same compound, the half-life in [7] was 1.94 h. The compound further had a bioavailability in [8] of 26.1%.

`Cc1nnc(Cc2cc([C@@H]3O[C@H](CO)[C@@H](O)[C@H](O)[C@H]3O)ccc2Cl)c2ccccc12`: the IC50 in data set [1] is over 10000 nM.

Consider `CCOc1ccc(Cc2cc([C@@H]3O[C@H](CO)[C@@H](O)[C@H](O)[C@H]3O)ccc2Cl)cc1` [DAPAGLIFLOZIN], for which the Cmax at 0.67 h in “in vivo” was 2500 ng/mL. For the same compound, the half-life in data set [7] was 4 h. In addition, the bioavailability in data set [8] was 88.4%.
